Screening results: PubChem, several laboratories
An excerpt weighted towards active compounds, which were near 2.1% of everything screened.
IMP-1 inhibitor: inhibitors of Pseudomonas aeruginosa IMP-1 metallo-beta-lactamase. purified IMP-1, nitrocefin hydrolysis, epi-absorbance fluorescence. 290,000 tested, 0.45% active. inhibition, % at 5.6 µM;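 active = inhibition above the mean plus 3 SD of all compounds in the same screening run, cut at about 4.5% in these data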;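 note: 0% = IMP-1 with DMSO and 100% = DMSO wells lacking enzyme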
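System: purified recombinant IMP-1 beta-lactamase. Medium: Zinc- and detergent-supplemented HEPES buffer, pH 7.1. Compound: one 5.6 µM dose […]. Schedule: 15 min preincubation plus 25 min reaction at 25 °C. Technique: Epi-absorbance fluorescence, 480 nm excitation, 530 nm emission.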
zfTRPN1 agonist: zebrafish TRPN1 (NompC) channel agonism; 220,000 tested, 0.18% active; HEK293 zebrafish TRPN1-YFP, Fluo-8 calcium fluorescence; 100% = response to 87 µM carbachol; AID 1424; activation, % at 3 µM;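 active = activation above its plate's cutoff, the mean activation of test wells on that plate plus 3 SD, cut at about 19% in these data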;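 note: 0% = DMSO alone and 100% = 87 µM carbachol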
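Assay system: Zebrafish TRPN1-YFP in HEK293 cells | Incubation: Dye loading 1 h at 37 °C, then 30 min room temperature | Measured by: Kinetic Fluo-8 fluorescence, ex 470-495, em 515-575 nm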
TRPML3 ag: agonists of human TRPML3 channel | 220,000 tested, 0.29% active | Q8TDD5 | HEK293 TRPML3-YFP, Fluo-8 calcium fluorescence; 100% = the carbachol control signal | activation, % at 3 µM;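 active = activation above its plate's cutoff, the mean activation of the plate's test wells plus 3 SD, cut at about 12% in these data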;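 note: 0% = DMSO only wells and 100% = carbachol wells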
Target sequence (Q8TDD5 whole entry, looked up): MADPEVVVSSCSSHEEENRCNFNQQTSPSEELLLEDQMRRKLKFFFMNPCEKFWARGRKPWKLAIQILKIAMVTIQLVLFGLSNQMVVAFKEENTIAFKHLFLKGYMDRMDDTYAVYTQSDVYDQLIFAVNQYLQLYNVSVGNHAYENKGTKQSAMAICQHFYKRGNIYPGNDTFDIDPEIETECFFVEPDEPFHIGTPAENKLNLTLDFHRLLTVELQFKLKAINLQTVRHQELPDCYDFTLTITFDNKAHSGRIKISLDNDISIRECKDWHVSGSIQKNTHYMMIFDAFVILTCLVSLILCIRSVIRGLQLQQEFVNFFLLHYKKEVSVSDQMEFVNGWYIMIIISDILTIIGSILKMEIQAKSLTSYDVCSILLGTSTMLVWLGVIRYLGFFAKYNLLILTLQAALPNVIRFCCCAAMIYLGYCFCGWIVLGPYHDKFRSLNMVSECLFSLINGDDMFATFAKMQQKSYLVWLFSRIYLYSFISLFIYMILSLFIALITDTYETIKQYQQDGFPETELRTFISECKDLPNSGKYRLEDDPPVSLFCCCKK
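Test system: HEK293 cells stably carrying human TRPML3-YFP; Doses: single dose, 3 µM final nominal compound, 0.3% DMSO final; Schedule: dye loading 1 h 37 °C then 30 min ambient, 125 s read; Technique: Fluo-8 calcium fluorescence; Benchmarks: high control carbachol 87 µM, low control DMSO.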
CRFR2-BP ag: agonists of human CRF-binding protein/CRF-R2 receptor complex. 350,000 tested, 0.46% active. activation, % at 13.2 µM. HEK293 CRF-R2/CRF-BP, calcium dye fluorescence (FLIPR); percent of saturating CRF peptide response;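 active = activation of at least 50%, plus an integration ratio under a set limit after plate pattern correction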;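 note: plate controls were neutral control wells without compound for no effect and CRF at EC100 for full effect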
CRFBP-R2 block: antagonists of CRF-binding protein/CRF-R2 receptor complex | 350,000 tested, 0.59% active | HEK293 CRF-R2/CRF-BP, CRF-induced calcium fluorescence | inhibition, % at 11.8 µM;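 active = inhibition of the ligand-induced calcium signal above about 50% at the single tested concentration, limit read from the data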
VIM-2 inhibitor: blocks Pseudomonas aeruginosa VIM-2 metallo-beta-lactamase. purified VIM-2, nitrocefin hydrolysis, epi-absorbance fluorescence. AID 1527. 290,000 tested, 0.89% active. inhibition, % at 5.6 µM;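 active = inhibition above the mean of all tested compounds plus 3 SD, cutoff set per screening run, cut at about 7.5% in these data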;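 note: red hydrolysis product quenches plate fluorescence so inhibitors raise well fluorescence; 0% = enzyme with DMSO and 100% = DMSO without enzyme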
* marks the source's active call; other numbers are inactive results.

Screening NNC(=O)CCCCCCCCCCOCCCCO returned IMP-1 inhibitor 0, zfTRPN1 agonist 0, TRPML3 ag 1, CRFR2-BP ag 0, CRFBP-R2 block -3 and VIM-2 inhibitor -2.
O=C(CCl)Nc1ccccc1Sc1ccc(Cl)cc1 was read as IMP-1 inhibitor -4, zfTRPN1 agonist -1, TRPML3 ag -1, CRFR2-BP ag 1, CRFBP-R2 block 67* and VIM-2 inhibitor -2.
`CN(Cc1nc2ccccc2c(=O)[nH]1)C(=O)c1cccc(S(=O)(=O)N2CCc3ccccc32)c1` gave CRFR2-BP ag 0 and CRFBP-R2 block 1.
Screening CC1CC(C)(C)CC2(C1)NC(=O)N(CC(=O)Nc1cc(C(F)(F)F)ccc1N1CCCCC1)C2=O (centres undefined) returned CRFR2-BP ag 3 and CRFBP-R2 block -25.
For CC(C)(C)OC(=O)[C@H](Cc1ccccc1)NC(=O)c1nc[nH]c1C(=O)N1CCNCC1 the results were CRFR2-BP ag -2 and CRFBP-R2 block 9.
Screening CC(=O)Nc1sc2c(c1-c1nc3ccccc3s1)CN(C(C)C)CC2 returned CRFR2-BP ag 94* and CRFBP-R2 block -49.
`COc1ccc(-n2c(O)c(/C=C3\C=Nc4ccccc43)c(=O)[nH]c2=O)cc1` gave IMP-1 inhibitor 3, CRFR2-BP ag 76*, CRFBP-R2 block -56 and VIM-2 inhibitor 4.
`O=C(Cn1cc(COc2c(F)c(F)c(Br)c(F)c2F)nn1)c1ccc(O)cc1` gave CRFR2-BP ag -7 and CRFBP-R2 block -21.
COc1cc(C(=S)N2CCN(C(c3ccccc3)c3ccccc3)CC2)cc(OC)c1O was read as IMP-1 inhibitor -1, CRFR2-BP ag -1, CRFBP-R2 block 17 and VIM-2 inhibitor 0.
`CCCC1=C(C(=O)OCC)C(c2cccnc2)n2nc(C)nc2N1` (centres undefined) gave IMP-1 inhibitor -4, zfTRPN1 agonist 2, TRPML3 ag 0, CRFR2-BP ag 0, CRFBP-R2 block 114* and VIM-2 inhibitor -2.
Screening S=c1nc(-c2ccc(Cl)cc2)[nH][nH]1 returned IMP-1 inhibitor -4, zfTRPN1 agonist 1, TRPML3 ag 1, CRFR2-BP ag 0, CRFBP-R2 block -8 and VIM-2 inhibitor -3.
Screening COc1ccc(S(=O)(=O)N2CCN(C(=O)c3cc4c(s3)CCC4)CC2)cc1 returned CRFR2-BP ag 0 and CRFBP-R2 block 3.
Screening CCOCCn1c(=NC(=O)CSCC(=O)N2CCOCC2)sc2cc(OC)ccc21 returned IMP-1 inhibitor -2, CRFR2-BP ag -1, CRFBP-R2 block 20 and VIM-2 inhibitor -2.
`COc1ccccc1OCC(=O)NCC1CCCN(C(=O)c2ccccc2C(C)=O)C1` (centres undefined) gave IMP-1 inhibitor -2, CRFR2-BP ag 1, CRFBP-R2 block 68* and VIM-2 inhibitor -2.
For N#Cc1c2nc3ccccc3nc2n2cc(NC(=O)c3ccc(F)cc3)ccc12 the results were IMP-1 inhibitor -4, zfTRPN1 agonist 3, TRPML3 ag 3, CRFR2-BP ag 55*, CRFBP-R2 block -83 and VIM-2 inhibitor 1.
For CCn1cc(/C=C(\NC(=O)c2ccccc2OC)C(=O)N2CCOCC2)c2ccccc21 the results were CRFR2-BP ag -1 and CRFBP-R2 block 12.
`Cn1c(=O)c2sccc2n2c(CCCC(=O)Nc3ccccc3)nnc12` gave IMP-1 inhibitor -5, CRFR2-BP ag 0, CRFBP-R2 block -1 and VIM-2 inhibitor 0.
For Cc1c(C(=O)N2CC(C(=O)N3CCCCC3)Oc3ccccc32)oc2ccccc12 (centres undefined) the results were CRFR2-BP ag -1 and CRFBP-R2 block 75*.
`C/C(=N\OCC(=O)Nc1ccc(F)c(F)c1F)c1cc2ccccc2o1` gave IMP-1 inhibitor -3, zfTRPN1 agonist -1, TRPML3 ag -1, CRFR2-BP ag 4, CRFBP-R2 block 54* and VIM-2 inhibitor -3.
`Cc1ccc(N=Cc2cc(Cc3ccccc3Cl)cc([N+](=O)[O-])c2O)c(O)c1` gave IMP-1 inhibitor 6.3*, zfTRPN1 agonist 1, TRPML3 ag -1, CRFR2-BP ag -2, CRFBP-R2 block 6 and VIM-2 inhibitor -2.
Screening Cc1c(C)c2c(OCC(=O)NCC(C)C)cc3c(c2oc1=O)CCC(C)(C)O3 returned IMP-1 inhibitor -5, CRFR2-BP ag -5, CRFBP-R2 block -2 and VIM-2 inhibitor -1.
For CCOC(=O)c1n[nH]c(=O)c2ccccc12 the results were IMP-1 inhibitor 2, zfTRPN1 agonist 1, TRPML3 ag 0, CRFR2-BP ag -2, CRFBP-R2 block -3 and VIM-2 inhibitor 1.
For COc1ccc(N/N=C(/N=Nc2nc(C)cc(=O)[nH]2)c2ccccc2)cc1 the results were IMP-1 inhibitor -3, zfTRPN1 agonist -1, TRPML3 ag -1, CRFR2-BP ag 8, CRFBP-R2 block 57* and VIM-2 inhibitor -7.
O=C(N/N=C/c1c(O)ccc2ccccc12)c1cccc(C(F)(F)F)c1 was read as IMP-1 inhibitor -4, zfTRPN1 agonist 35*, TRPML3 ag 15*, CRFR2-BP ag 208*, CRFBP-R2 block -243 and VIM-2 inhibitor -4.
For COc1ccc2c(c1)Cc1sc(NC(=O)c3ccco3)nc1-2 the results were IMP-1 inhibitor -2, zfTRPN1 agonist -2, TRPML3 ag 0, CRFR2-BP ag 5, CRFBP-R2 block -14 and VIM-2 inhibitor -2.
`CCCCCCc1cc2cc(S(=O)(=O)c3ccc(F)cc3)c(=O)oc2cc1O` gave IMP-1 inhibitor -3, zfTRPN1 agonist 0, TRPML3 ag 1, CRFR2-BP ag 54*, CRFBP-R2 block 11 and VIM-2 inhibitor -1.
COc1cc(C2C(c3ccccc3)C(c3cc(OC)cc(=O)o3)C2c2ccccc2)oc(=O)c1 (centres undefined) was read as CRFR2-BP ag -1 and CRFBP-R2 block 7.
`CCCCCC(=O)Nc1cccc2ccccc12` gave IMP-1 inhibitor -1, zfTRPN1 agonist -2, TRPML3 ag -1, CRFR2-BP ag -1, CRFBP-R2 block 5 and VIM-2 inhibitor 0.
Cc1ccc(-c2nc(N3CCN(C)CC3)c3ccccc3n2)cc1 was read as IMP-1 inhibitor -2, CRFR2-BP ag 2, CRFBP-R2 block -7 and VIM-2 inhibitor 0.
Screening Cc1ccc2[nH]c(=O)c3cc(C(=O)NCC4CCCO4)sc3c2c1 (centres undefined) returned IMP-1 inhibitor -2, zfTRPN1 agonist 3, TRPML3 ag 0, CRFR2-BP ag 1, CRFBP-R2 block -30 and VIM-2 inhibitor -1.
